# Assay results taken from ChEMBL document CHEMBL1141840, “Antifungal metabolites from the marine sponge Pachastrissa sp.: new bengamide and bengazole derivatives” (1999).
# Calls of active or inactive are those of the source. The rule behind the calls is not given here.
# How the values were obtained:
# Candida albicans = assay: Antifungal activity against Candida albicans CIP 118079 after 24 hrs by liquid-phase turbidimetric system; type: functional; conditions: for MIC: CIP 118079, 24 h
# Outline: (§1)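 Fungal growth followed in liquid culture by turbidimetry, read automatically every 30 min over 24 h, with compounds tested at various concentrations.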
# Saccharomyces cerevisiae = assay: Antimicrobial activity against Saccharomyces cerevisiae ATCC 28383 after 24 hrs by liquid-phase turbidimetric system; type: functional, organism-based; outline: as §1
SMILES,MIC (Candida albicans),Activity (Saccharomyces cerevisiae),Activity (Candida albicans)
CCCCCCCCCCCCCCCC(=O)O[C@@H](C)[C@@H](O)[C@@H](O)C[C@@H](O)c1coc(Cc2cnco2)n1,0.8 µg/mL,inactive,
CCCCCCCCCCCCCC(=O)O[C@H](C[C@H](O)[C@H](O)[C@H](C)O)c1coc(Cc2cnco2)n1,0.8 µg/mL,inactive,
CC(C)CCCCCCCCCCCC(=O)O[C@H](C[C@H](O)[C@H](O)[C@H](C)O)c1coc(Cc2cnco2)n1,0.8 µg/mL,inactive,
CC(C)CCCCCCCCCCCC(=O)O[C@@H](C)[C@@H](O)[C@@H](O)C[C@@H](O)c1coc(Cc2cnco2)n1,0.8 µg/mL,inactive,
CC(C)CCCCCCCCCCCCC(=O)O[C@@H](C)[C@@H](O)[C@@H](O)C[C@@H](O)c1coc(Cc2cnco2)n1,0.8 µg/mL,inactive,
CC(C)CCCCCCCCCCCCC(=O)O[C@H](C[C@H](O)[C@H](O)[C@H](C)O)c1coc(Cc2cnco2)n1,0.8 µg/mL,inactive,
CCCCCCCCCCCCCCC(=O)O[C@@H](C)[C@@H](O)[C@@H](O)C[C@@H](O)c1coc(Cc2cnco2)n1,0.8 µg/mL,inactive,
CCCCCCCCCCCCCCC(=O)O[C@H](C[C@H](O)[C@H](O)[C@H](C)O)c1coc(Cc2cnco2)n1,0.8 µg/mL,inactive,
CCCCCCCCCCCCCC(=O)O[C@@H](C)[C@@H](O)[C@@H](O)C[C@@H](O)c1coc(Cc2cnco2)n1,0.8 µg/mL,inactive,
CCCCCCCCCCCCCC(=O)O[C@H]1CC[C@H](NC(=O)[C@H](OC)[C@H](O)[C@@H](O)[C@H](O)/C=C/C(C)C)C(=O)N(C)C1,,inactive,inactive
CCCCCCCCCCCCCCCC(=O)O[C@H](C[C@H](O)[C@H](O)[C@H](C)O)c1coc(Cc2cnco2)n1,0.8 µg/mL,inactive,
C[C@H](O)[C@@H](O)[C@@H](O)C[C@@H](O)c1coc(Cc2cnco2)n1,,inactive,inactive
CCCCCCCCCCCCCC(=O)O[C@H]1CC[C@H](NC(=O)[C@H](OC)[C@H](O)[C@@H](O)[C@H](O)/C=C/C(C)C)C(=O)NC1,,inactive,inactive
CO[C@@H](C(=O)N[C@H]1CC[C@H](OC(=O)CCCCCCCCCCCC(C)C)CNC1=O)[C@H](O)[C@@H](O)[C@H](O)/C=C/C(C)C,,inactive,inactive
CO[C@@H](C(=O)N[C@H]1CCCCNC1=O)[C@H](O)[C@@H](O)[C@H](O)/C=C/C(C)C,,inactive,inactive
